Assay outcomes (PubChem)
In the library only some 3.4% were active in any assay of this set; here they are far more common.
UCH37 inh – inhibitors of human UCH37 deubiquitinase, primary screen, biochemical, Ub-AMC cleavage, fluorescence; Ubiquitin carboxyl-terminal hydrolase isozyme L5 (Homo sapiens), Q9Y5K5; purified proteasome/UCH37; inhibition, % (test concentration not listed); actives 0.33% (n = 330,000); AID 588478, 2011;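 active means mean inhibition over replicate wells above about 20%, limit read from the data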;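 further: 0% = compound-free wells with enzyme and 100% = wells lacking proteasome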
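Material: human UCH37 enzyme supplied as purified proteasome complex. Measure: % inhibition of Ub-AMC cleavage fluorescence. Medium: pH 7.4 Tris-HCl (50 mM) with ovalbumin, ATP-MgCl2, DTT. Times: 30 min preincubation with enzyme, 25 min cleavage at room temperature. Detection: AMC fluorescence intensity at 355/460 nm.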
APOBEC3G inh – APOBEC3G DNA deaminase inhibitors, primary screen, biochemical, fluorescence, single-stranded DNA substrate, uHTS | DNA dC->dU-editing enzyme APOBEC-3G (Homo sapiens), Q9HC16 | recombinant A3G, ssDNA deamination FAM/TAMRA fluorescence | inhibition, % at 20 µM | actives 0.28% (n = 330,000);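 active means inhibition of at least 40% at 20 µM, with no more than 30% in the related APOBEC3A deaminase screen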;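 further: plate controls were DMSO wells with A3G for no effect and wells lacking A3G enzyme for full effect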
AHR act – AHR activators, primary screen, cell-based, luminescence, luciferase reporter, human. Aryl hydrocarbon receptor (Homo sapiens), P35869. AHR-responsive luciferase reporter cells. activation, % at 5 µM. actives 2.5% (n = 320,000). AID 2796, 2010; in the data active means activation above about 47%;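 further: 0% = vehicle wells and 100% = reference agonist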
Arrestin-AP2 inh – inhibitors of beta-arrestin/AP2 binding, primary screen, biochemical, GPCR trafficking, flow cytometry; FITC-arrestin peptide / GST-AP2 beads; AP2 beta2 appendage carries R879A mutation; inhibition, % at 10 µM; actives 0.31% (n = 340,000);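 active means inhibition above a set limit, near 3 SD of compounds lacking own fluorescence, cut at about 54% in these data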;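 further: plate controls were DMSO wells for no effect and 5 µM unlabelled arrestin peptide for full effect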
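test system = AP2 appendage R879A on GSH beads | buffer or medium = PBS plus Tween 20 (0.05%) and BSA (0.1%) | incubation = 12 min plus 1 h, RT | detection = bead flow cytometry, FITC channel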
PolyA inhibitor – polyadenylation inhibitors in yeast reporter cells, primary screen, luminescence, S. cerevisiae. S. cerevisiae SKY197-pL101 polyadenylation reporter, beta-gal luminescence; efflux-impaired pdr1/pdr3 knockout yeast; score 100 = 6 SD above DMSO. activity score, % at 12 µM. actives 0.02% (n = 300,000);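 active means lowest replicate activity score at least 50, where 100 means six control SD above control mean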;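 further: yeast exposed to compound for 9 h at 30 °C; higher score means more reporter readthrough which indicates perturbed polyadenylation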
APOBEC3A inh – APOBEC3A ssDNA deaminase inhibitors, primary screen, selectivity assay for APOBEC3G inhibitor project, biochemical, FAM/TAMRA oligo cleavage fluorescence; DNA dC->dU-editing enzyme APOBEC-3A (Homo sapiens), P31941; recombinant A3A, FAM/TAMRA ssDNA deamination fluorescence; inhibition, % at 20 µM; actives 0.41% (n = 330,000);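 active means at least 40% inhibition at 20 µM here, with at most 30% in a related deaminase screen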;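 further: plate controls were A3A with DMSO for no effect and wells lacking A3A enzyme for full effect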
Target sequence (P31941 whole entry, looked up): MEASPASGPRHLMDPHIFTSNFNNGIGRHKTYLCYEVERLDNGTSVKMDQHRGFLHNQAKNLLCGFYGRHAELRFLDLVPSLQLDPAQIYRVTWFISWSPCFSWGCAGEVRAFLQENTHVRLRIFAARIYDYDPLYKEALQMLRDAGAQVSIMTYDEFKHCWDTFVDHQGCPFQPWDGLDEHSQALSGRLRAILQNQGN
Active calls of the source: *.

Fc1c(F)c(F)c(/C=N/NC(=S)Nc2cccnc2)c(F)c1F was read as APOBEC3G inh -7, AHR act 71*, Arrestin-AP2 inh -1, PolyA inhibitor 2 and APOBEC3A inh -4.
CC12CCC(CC1=NOC(=O)c1ccc(F)cc1)C2(C)C (stereo not drawn) was read as UCH37 inh 3.
COCCCNC(=O)CCC(=O)NNc1nc2ccccc2c2nc(-c3ccccc3)nn12 was read as UCH37 inh 3, APOBEC3G inh -13, AHR act 62*, Arrestin-AP2 inh -2, PolyA inhibitor -4 and APOBEC3A inh -3.
CN1C(=O)/C(=C2\SC(N)=NC2=O)c2ccccc21 was read as APOBEC3G inh 1, AHR act 73*, Arrestin-AP2 inh 23, PolyA inhibitor 3 and APOBEC3A inh 2.
`COc1cc(SC)ccc1C(=O)NCCCn1ccnc1` gave UCH37 inh 5, APOBEC3G inh -1, AHR act 59*, Arrestin-AP2 inh -2, PolyA inhibitor -8 and APOBEC3A inh -5.
O=C(NN=Cc1ccccc1)c1ccc(-c2ccccc2)cc1 was read as UCH37 inh 3.
`Cc1ccc(S(=O)(=O)NC2=C(N3CCN(c4ccccc4F)CC3)C(=O)c3ccccc3C2=O)cc1` gave UCH37 inh -1, APOBEC3G inh 27, AHR act 7, Arrestin-AP2 inh 0, PolyA inhibitor -2 and APOBEC3A inh -2.
`CCCNC(=O)c1cc2c3ccccc3n(C)c2s1` gave UCH37 inh -3, APOBEC3G inh 0, AHR act 52*, Arrestin-AP2 inh -4, PolyA inhibitor -13 and APOBEC3A inh 3.
Screening O=C(NN=Cc1ccc(OC(=O)c2ccco2)cc1)c1ccc[n+]([O-])c1 returned UCH37 inh 8.
For Oc1ccc(C=NNC(=S)Nc2cccnc2)c(O)c1 the results were UCH37 inh 1.
`CC(Oc1ccc(Br)cc1)c1nc2c3ccccc3nc(=S)n2[nH]1` (stereo not drawn) gave UCH37 inh 6, APOBEC3G inh -3, AHR act 3, Arrestin-AP2 inh 20, PolyA inhibitor -15 and APOBEC3A inh 0.
COC(=O)c1nc2cc3c(cc2c(C)c1C(=O)OC)OCO3 was read as UCH37 inh -154, APOBEC3G inh -9, AHR act 1, Arrestin-AP2 inh -4, PolyA inhibitor 13 and APOBEC3A inh -2.
CC1=CCCC(C)(C)C1/C=C/C(C)=NNC(=O)c1ccncc1 (stereo not drawn) was read as UCH37 inh 6.
`COc1cccc(Nc2ccccc2C(=O)O)c1` gave UCH37 inh 2, APOBEC3G inh -4, AHR act -1, Arrestin-AP2 inh -14, PolyA inhibitor 6 and APOBEC3A inh -9.
For COc1ccc(NC(=O)c2ccccc2NC(=O)c2ccco2)cc1 the results were UCH37 inh -10, APOBEC3G inh -8, AHR act 63*, Arrestin-AP2 inh -1, PolyA inhibitor -4 and APOBEC3A inh -1.
COc1ccc(N(CC(=O)Nc2ccc3c(c2)OCO3)S(=O)(=O)c2ccccc2)cc1OC was read as UCH37 inh -2, APOBEC3G inh -3, AHR act 50*, Arrestin-AP2 inh -1, PolyA inhibitor -10 and APOBEC3A inh 3.
For COc1ccc(-c2cnn3c4c(c(C)nc23)CCN4C2CCCC2)cc1OC the results were UCH37 inh -40, APOBEC3G inh -1, AHR act 11, Arrestin-AP2 inh 2, PolyA inhibitor -2 and APOBEC3A inh 0.
CN(C)c1ccc(C=NNC(=O)c2ccc(-n3cnnn3)cc2)cc1 was read as UCH37 inh -2.
For CC(=NNC(=S)NCc1ccccc1)c1ccc(C(C)(C)C)cc1 the results were UCH37 inh 2.
